Compound activity (PubChem BioAssay)
Rin1 Abl inh – blocks binding of human Rin1 to Abl; hit rate 0.4% among 360,000; inhibition, % at 7.35 µM; TR-FRET Rin1/Abl binding, biochemical; in the data active means inhibition above about 5%, passing the limit was not always enough
GRK2 aptamer HTS – inhibitors of human GRK2 displacing RNA aptamer; bead flow cytometry, FAM-aptamer displacement from GRK2; P25098; inhibition of aptamer binding, % at 10 µM; hit rate 0.59% among 330,000;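 active means inhibition of aptamer binding above 40%, roughly 3 SD of noise, on plates passing a quality check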;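 further: median bead fluorescence of bound FAM aptamer so fluorescent compounds give negative values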
SR-BI DiI-HDL act – activators of SR-BI mediated HDL lipid uptake; CHO ldlA[mSR-BI] cells, DiI-HDL uptake fluorescence, 3 h; 100 = double the neutral-control signal; activation, % at 12.5 µM; hit rate 0.096% among 320,000; AID 504775;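 active means mean replicate activation of at least 60% and every replicate at or above 60%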
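Test system: SR-BI-overexpressing, LDLR-lacking CHO cells; Also added: labelled HDL, 10 µg/mL; Measured by: bottom-read cell fluorescence after medium removal, ex 550/em 595 nm; Timing: 3 h uptake period with compound, 37 °C; Buffer or medium: F12, 0.5% BSA, 25 mM HEPES; Doses: single compound concentration, delivered by pin transfer.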
SR-BI DiI inh – inhibitors of mouse SR-BI mediated HDL lipid uptake; Q61009; ldlA[mSR-BI] CHO cells, DiI-HDL uptake fluorescence, 3 h; inhibition, % at 12.5 µM; hit rate 0.96% among 320,000;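 active means mean replicate inhibition of at least 70% and a set share of replicates each scoring 70 or more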
Numbers stand for hits; . = inactive; / = no result shown. A selection: hits, their analogues and other compounds. The true share with any hit is near 1.9%.

SMILES	Rin1 Abl inh	GRK2 aptamer HTS	SR-BI DiI-HDL act	SR-BI DiI inh
COc1cc(/C=N/NC(=O)c2cccc([N+](=O)[O-])c2)ccc1OCc1ccccc1	.	.	.	89
COc1ccc(/C=N/NC(=O)c2cccc([N+](=O)[O-])c2)cc1OC	.	.	.	.
COc1ccc(OC)c(NC(=O)c2cc(S(=O)(=O)N(C)C)ccc2N2CCCC2)c1	.	.	.	.
Cc1ccc(C(=O)Nc2ccc(C(=O)N/N=C/c3ccc(C)o3)cc2)cc1	.	.	.	80
COc1ccccc1Nc1nc(-c2sc(NC(=O)c3ccco3)nc2C)cs1	.	.	.	85
Cc1cc(=O)oc2c3c(cc(OCC(=O)NCC(=O)O)c12)OC(C)(C)CC3	.	.	.	.
COc1cccc(C(=O)NNC(=O)c2ccccc2)c1	.	.	.	.
Cc1cc(C)cc(NC(=S)N=Nc2c(O)n(C)c3ccc(S(=O)(=O)N4CCOCC4)cc23)c1	.	.	.	86.6
Cc1ccc2nc3c(c(C(=O)O)c2c1)CCC3	.	.	.	.
Cc1c(NC(=O)c2cc(-c3cccs3)nc3ccccc23)c(=O)n(-c2ccccc2)n1C	.	.	.	77
CCN(CC)CC(O)Cn1c(C)c(-c2ccccc2)c2cc([N+](=O)[O-])ccc21 (centres undefined)	.	.	.	89.1
O=C(COC(=O)/C=C/c1cccc(Cl)c1)NCCc1ccc(Cl)cc1Cl	.	.	83	.
Cc1oc(-c2ccccc2)cc1C(=O)Nc1ccccc1	.	.	/	89.8
OC(c1cccc(CN2CCCCC2)c1)c1ncc(-c2cccc3ccccc23)[nH]1 (centres undefined)	.	/	/	/
O=C(N/N=C/c1cccc([N+](=O)[O-])c1)c1ccc(Br)cc1	.	.	.	.
NNC(=O)c1oc2nc(-c3ccc(Cl)cc3)cc(-c3ccccc3)c2c1N	.	.	.	106
COc1ccc(/C=N/NC(=O)c2cccc(NC(=O)c3ccccc3Cl)c2)c(OC)c1	.	.	.	77
CCOc1cc(N(CC)CC)ccc1/C=C(/C#N)c1nc2ccccc2[nH]1	.	.	.	108.8
COc1cccc(-c2c(-c3cc(OC)cc(OC)c3)n(C)c3ccc(-c4ccc5[nH]ccc5c4)cc23)c1	.	.	.	.
COc1ccccc1/C=C(\NC(=O)c1ccc(OC)c(OC)c1)C(=O)Nc1cccc([N+](=O)[O-])c1	.	.	.	74
CCc1sc(NC(C)=O)nc1-c1ccccc1	.	.	.	.
COc1ccc(C2CC=C(C(C)=O)CN2S(=O)(=O)c2ccc(Cl)cc2)cc1 (centres undefined)	.	/	/	/
COc1ccc(C(=O)Nc2oc(-c3ccccc3)c(-c3ccccc3)c2C#N)cc1	.	.	.	82.6
O=c1[nH]c(-c2ccccc2)ncc1OCc1ccccc1	.	/	.	.
O=C1CC(SC(=Nc2ccccc2)Nc2ccccc2)C(=O)N1c1ccc(Cl)c(Cl)c1 (centres undefined)	.	.	.	.
SMILES	Rin1 Abl inh	GRK2 aptamer HTS	SR-BI DiI-HDL act	SR-BI DiI inh
O=S(=O)(c1cccc(-c2csc(N/N=C/c3ccco3)n2)c1)N1CCOCC1	.	.	.	72
Cc1ccccc1C(=O)Nc1cccc(C(=O)N/N=C/c2ccccn2)c1	.	.	.	.
Cc1ccccc1CC(=O)Nc1ccc2c(c1)c(=O)n(C)n2-c1cccs1	.	/	/	/
O=C(c1ccco1)c1cn(CC(=O)N2CCCCCC2)c2ccccc12	.	.	.	.
Nc1ncnc(N)c1NC(=O)c1ccc(OCc2ccccc2)cc1	.	/	/	/
O=C(COC(=O)/C=C/c1ccco1)NCc1ccc(Cl)cc1Cl	.	.	.	.
CCN1CCc2c(sc(NC(=O)c3ccc(S(=O)(=O)N4CCCCCC4)cc3)c2C(=O)NC)C1	.	.	.	.
COc1cc(-c2cc(-c3ccc(O)cc3)nc(N)c2C#N)ccc1O	.	.	.	84
Nc1ccc(N)c(C(=O)O)c1	13	88	.	.
CCOC(=O)c1ccc(OCCOc2ccccc2C)cc1	.	.	.	.
CCOc1ccc(OCC)c(NC(=O)Nc2ccc3c(c2)N(C)C(=O)CS3)c1	.	.	.	88
Cc1cc(C)c2nc(NNC(=O)c3ccc(S(=O)(=O)N4CCCC(C)C4)cc3)sc2c1 (centres undefined)	.	.	.	115
FC(F)(F)c1ccc(-c2cccc3c2C2CC3CCN2Cc2ccc3c(c2)OCO3)cc1 (centres undefined)	.	/	/	/
Cc1ccc(C(OCC(O)CN2CCCCC2CO)c2ccccc2)cc1 (centres undefined)	.	.	.	.
CCNC(=O)C1(C)CCN(C(=O)CCc2ccccc2)C1 (centres undefined)	.	/	/	/
